Our source for the Ratio values is ChEMBL document CHEMBL1127616, “Synthesis, structural characterization, and antitumor properties of a novel class of large-ring platinum(II) chelate complexes incorporating the cis-1,4-diaminocyclohexane ligand in a unique locked boat conformation” (J Med Chem, 1994).

The assay has as its system L1210. Nature of the assay: Tested for the ratio of treated and control against solid tumor murine L1210 Pt-resistant leukemia 4.0 mg/kg per injection in experiment 1; T/C. The following applies: Mus musculus. Type of assay: functional, organism-based. The procedure, abridged: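 Murine leukemia life span assay in CD2F1 (Balb/c × DBA/2F1) mice, 18–22 g, randomized, with IP tumor cell inoculation on day 0. Depending on the model, the inoculum was 1 × 10^4 cells with IP dosing on days 3, 7 and 11, or 1 × 10^6 cells with IP dosing on days 1, 5 and 9. Drug was given in 0.9% saline, mg/kg per injection, by average cage weight. Read-outs were median day of death and %T/C. Mice alive 60 days after treatment counted as cured and were excluded.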

For the sequence CISPLATIN, the Ratio was determined as 109%.
